In article PMC12377187 (RSC Advances, 2025):
Where two headings read alike, the source gives them in different places.

What was measured:
[1] = tested on: RD – rhabdomyosarcoma cell line; assay: MTT cytotoxicity, RD cell line; assay type: cell-based; settings: 72 h
Summary of the method: (§1)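 Cells seeded at 5000 per well in Eagle's MEM with 10% fetal calf serum, 2 mM L-glutamine, penicillin and streptomycin, then pre-incubated 24 h at 37 °C, 5% CO2. A concentration series of test compound in DMSO, with a reference drug, was applied for 72 h. MTT added for 4 h at 37 °C, formazan dissolved in ethanol, OD read at 570 nm. Inhibition calculated against blank and control absorbances.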

[2] = tested on: MDA-MB-231 – human breast cancer cell line; assay: MTT cytotoxicity, MDA-MB-231 cell line; assay type: cell-based; settings: MDA-MB-231, 72 h, read-out: IC50 MDA-MB-231
Summary of the method: as §1

HT-29 cell line = settings: cited from earlier work
SW620 cell line = settings: cited from earlier work
[3] = Rhabdomyosarcoma cell, read-out: IC50 RD, MTT, 72 h, mean ± SD
[4] = read-out: IC50 RD, MTT, mean ± SD

Row | Structure (SMILES) | IC50 [1, 3] | IC50 [2] | IC50 [1, 4] | inhibitory activity against HT-29 (HT-29 cell line) | inhibitory activity against SW620 (SW620 cell line)
1 | O=c1c2cc(Cl)ccc2nc(-c2ccccc2)n1N=Cc1cccc([N+](=O)[O-])c1 [Compound 16, 6-Chloro-3-((3-nitrobenzylidene)amino)-2-phenyl-4(3H)-quinazolone] | 82.3 ± 1.99 µM | 301 ± 27.1 µM | – | – | –
2 | O=c1c2cc(Cl)ccc2nc(-c2ccccc2)n1N=Cc1ccc(F)cc1 [Compound 4, 6-Chloro-3-((4-fluorobenzylidene)amino)-2-phenyl-4(3H)-quinazolone] | 235 ± 8.29 µM | 21.6 ± 1.11 µM | – | – | –
3 | CC(=O)O[C@H]1C(=O)[C@@]2(C)[C@H]([C@H](OC(=O)c3ccccc3)[C@]3(O)C[C@H](OC(=O)[C@H](O)[C@@H](NC(=O)c4ccccc4)c4ccccc4)C(C)=C1C3(C)C)[C@]1(OC(C)=O)CO[C@@H]1C[C@@H]2O [PTX, paclitaxel, reference compound] | 0.58 ± 0.01 µM | 0.04 ± 0.02 µM | – | – | –
4 | O=c1c2cc(Cl)ccc2nc(-c2ccccc2)n1N=Cc1ccccc1O [Compound 19, 6-Chloro-3-((2-hydroxybenzylidene)amino)-2-phenyl-4(3H)-quinazolone] | 51.1 ± 0.99 µM | 37.5 ± 0.63 µM | – | – | –
5 | O=c1c2cc(Cl)ccc2nc(-c2ccccc2)n1N=Cc1cccc(O)c1 [Compound 9, 6-Chloro-3-((3-hydroxybenzylidene)amino)-2-phenyl-4(3H)-quinazolone] | 254 ± 14.2 µM | 84.4 ± 1.26 µM | – | – | –
6 | CCOc1ccc(C=Nn2c(-c3ccccc3)nc3ccc(Cl)cc3c2=O)cc1 [Compound 17, 6-Chloro-3-((4-ethoxybenzylidene)amino)-2-phenyl-4(3H)-quinazolone] | 376 ± 8.08 µM | 194 ± 8.83 µM | – | – | –
7 | O=c1c2cc(Cl)ccc2nc(-c2ccccc2)n1N=Cc1ccc2c(c1)OCO2 [Compound 6, 3-((Benzo[d][1,3]dioxol-5-ylmethylene)amino)-6-chloro-2-phenyl-4(3H)-quinazolone] | 50 to 55 µM | 10.6 ± 0.67 µM | 54.5 ± 0.81 µM | – | –
8 | CCOc1ccc(C=Nn2c(-c3ccccc3)nc3ccc(Cl)cc3c2=O)cc1O [Compound 10, 6-Chloro-3-((4-ethoxy-3-hydroxybenzylidene)amino)-2-phenyl-4(3H)-quinazolone] | 430 ± 72.9 µM | 85.5 ± 2.32 µM | – | – | –
9 | O=c1c2cc(Cl)ccc2nc(-c2ccccc2)n1N=Cc1c(F)cccc1Cl [Compound 5, 6-Chloro-3-((2-chloro-6-fluorobenzylidene)amino)-2-phenyl-4(3H)-quinazolone] | 14.7 ± 0.68 µM | 148 ± 5.64 µM | – | – | –
10 | O=c1c2cc(Cl)ccc2nc(-c2ccccc2)n1N=Cc1ccccc1 [Compound 21, 3-(Benzylideneamino)-6-chloro-2-phenyl-4(3H)-quinazolone] | 143 ± 12.7 µM | 121 ± 9.35 µM | – | – | –
11 | O=c1c2cc(Cl)ccc2nc(-c2ccccc2)n1N=Cc1ccco1 [Compound 15, 6-Chloro-3-((furan-2-ylmethylene)amino)-2-phenyl-4(3H)-quinazolone] | 38.6 ± 1.07 µM | 56.6 ± 5.37 µM | – | – | –
12 | COc1ccc(C=Nn2c(-c3ccccc3)nc3ccc(Cl)cc3c2=O)cc1OC [Compound 13, 6-Chloro-3-((3,4-dimethoxybenzylidene)amino)-2-phenyl-4(3H)-quinazolone] | 130 ± 10.4 µM | 139 ± 4.04 µM | – | – | –
13 | O=c1c2cc(Cl)ccc2nc(-c2ccccc2)n1N=Cc1ccc([N+](=O)[O-])cc1 [Compound 2, 6-Chloro-3-((4-nitrobenzylidene)amino)-2-phenyl-4(3H)-quinazolone] | 151 ± 2.06 µM | 104 ± 3.63 µM | – | – | –
14 | COc1ccc(C=Nn2c(-c3ccccc3)nc3ccc(Cl)cc3c2=O)cc1O [Compound 20, 6-Chloro-3-((3-hydroxy-4-methoxybenzylidene)amino)-2-phenyl-4(3H)-quinazolone] | 48.1 ± 3.97 µM | 198 ± 13.3 µM | – | – | –
15 | O=c1c2cc(Cl)ccc2nc(-c2ccccc2)n1N=Cc1cccnc1 [Compound 14, 6-Chloro-2-phenyl-3-((pyridin-3-ylmethylene)amino)-4(3H)-quinazolone] | 136 ± 17 µM | 262 ± 43.9 µM | – | – | –
16 | O=c1c2cc(Cl)ccc2nc(-c2ccccc2)n1N=Cc1ccc(Cl)c(Cl)c1 [Compound 3, 6-Chloro-3-((3,4-dichlorobenzylidene)amino)-2-phenyl-4(3H)-quinazolone] | 246 ± 24.3 µM | 91.5 ± 1.47 µM | – | – | –
17 | O=c1c2cc(Cl)ccc2nc(-c2ccccc2)n1N=Cc1ccccc1Cl [Compound 12, 6-Chloro-3-((2-chlorobenzylidene)amino)-2-phenyl-4(3H)-quinazolinone] | 126 ± 6.2 µM | 321 ± 51.8 µM | – | – | –
18 | O=c1c2cc(Cl)ccc2nc(-c2ccccc2)n1N=Cc1ccc(Br)cc1O [Compound 7, 3-((4-Bromo-2-hydroxybenzylidene)amino)-6-chloro-2-phenyl-4(3H)-quinazolone] | 50 to 55 µM | 8.79 ± 0.34 µM | 51.6 ± 1.19 µM | – | –
19 | CN(C)c1ccc(C=Nn2c(-c3ccccc3)nc3ccc(Cl)cc3c2=O)cc1 [Compound 8, 6-Chloro-3-((4-(dimethylamino)benzylidene)amino)-2-phenyl-4(3H)-quinazolone] | 198 ± 18.9 µM | 101 ± 3.75 µM | – | – | –
20 | O=c1c2cc(Cl)ccc2nc(-c2ccccc2)n1N=Cc1ccc(Cl)cc1Cl [Compound 11, 6-Chloro-3-((2,4-dichlorobenzylidene)amino)-2-phenyl-4(3H)-quinazolone] | 251 ± 25.5 µM | 99.4 ± 1.76 µM | – | – | –
21 | COc1cccc(C=Nn2c(-c3ccccc3)nc3ccc(Cl)cc3c2=O)c1 [Compound 18, 6-Chloro-3-((3-methoxybenzylidene)amino)-2-phenyl-4(3H)-quinazolone] | 84.8 ± 9.35 µM | 329 ± 47.2 µM | – | – | –
22 | O=c1[nH]cc(F)c(=O)[nH]1 [fluorouracil] | – | – | – | 34.1% | 57.3%
